As a reminder, the AUC is the area under the concentration-time curve, a measure of exposure. A word on the IC50: it is the concentration at which inhibition is half-maximal.

These results are taken from ChEMBL document CHEMBL3232904, “Discovery of novel quinoline carboxylic acid series as DGAT1 inhibitors” (Bioorg Med Chem Lett, 2014).

In series [1] the test system is Plasma. The experiment in a line: Metabolic stability in rat plasma at 25 degC. The series is classed as ADME, cell-free.
The subject of series [2] is Mus musculus. The experiment in a line: Reduction of postprandial plasma triglyceride level in C57BL/6J mouse at 3 mg/kg, po administered 15 mins prior to corn oil bolus challenge measured after 2 hrs relative to vehicle-treated control. It is filed as functional. Also on record: scale not given: the % may be the effect or the level left. Put shortly: (§1)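 Vehicle is 20% hydroxypropyl-β-cyclodextrin; compound or vehicle is given 15 min before time 0. Mice receive a 0.25 mL corn oil bolus at time 0. Terminal blood is taken by heart puncture at 120 min. Plasma TG is measured by an enzymatic colorimetric kit with absorbance read at 600 nm. Values are the mean ± SEM from eight studies, as % reduction versus vehicle.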

Series [3] deals with Plasma. The experiment in a line: Metabolic stability in mouse plasma at 25 degC. The series is classed as ADME, cell-free.
Series [4] is described as follows: AUC in rat at 10 mg/kg, po. It is filed as ADME, organism-based. On the set-up: dose 10 mg/kg, route oral. The following applies: plasma.
Series [5] deals with Plasma. Put plainly: Metabolic stability in human plasma at 25 degC. It is filed as ADME, cell-free.
For series [6], the target named is T1, Diacylglycerol O-acyltransferase 1 (Mus musculus, UniProt Q9Z2A7).
T1 sequence (Q9Z2A7 whole entry): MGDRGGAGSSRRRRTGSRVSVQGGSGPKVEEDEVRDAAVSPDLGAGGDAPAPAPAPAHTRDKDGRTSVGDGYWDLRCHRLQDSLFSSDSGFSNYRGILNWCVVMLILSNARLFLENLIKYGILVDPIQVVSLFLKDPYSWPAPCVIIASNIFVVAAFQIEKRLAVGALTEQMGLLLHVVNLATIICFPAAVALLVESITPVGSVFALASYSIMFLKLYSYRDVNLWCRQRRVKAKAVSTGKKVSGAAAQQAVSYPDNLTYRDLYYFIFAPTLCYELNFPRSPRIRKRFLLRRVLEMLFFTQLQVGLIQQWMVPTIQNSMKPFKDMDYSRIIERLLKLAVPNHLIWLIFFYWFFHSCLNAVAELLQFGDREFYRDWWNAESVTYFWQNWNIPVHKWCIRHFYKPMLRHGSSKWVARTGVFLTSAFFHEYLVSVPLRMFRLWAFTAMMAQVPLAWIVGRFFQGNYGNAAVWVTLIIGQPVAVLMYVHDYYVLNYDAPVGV
Put plainly: Inhibition of mouse DGAT1. Put shortly: (§2)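 IC50 values are the average of at least two independent determinations.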

The target of series [7] is T2, Sterol O-acyltransferase 2 (Homo sapiens, UniProt O75908).
T2 sequence (O75908 whole entry): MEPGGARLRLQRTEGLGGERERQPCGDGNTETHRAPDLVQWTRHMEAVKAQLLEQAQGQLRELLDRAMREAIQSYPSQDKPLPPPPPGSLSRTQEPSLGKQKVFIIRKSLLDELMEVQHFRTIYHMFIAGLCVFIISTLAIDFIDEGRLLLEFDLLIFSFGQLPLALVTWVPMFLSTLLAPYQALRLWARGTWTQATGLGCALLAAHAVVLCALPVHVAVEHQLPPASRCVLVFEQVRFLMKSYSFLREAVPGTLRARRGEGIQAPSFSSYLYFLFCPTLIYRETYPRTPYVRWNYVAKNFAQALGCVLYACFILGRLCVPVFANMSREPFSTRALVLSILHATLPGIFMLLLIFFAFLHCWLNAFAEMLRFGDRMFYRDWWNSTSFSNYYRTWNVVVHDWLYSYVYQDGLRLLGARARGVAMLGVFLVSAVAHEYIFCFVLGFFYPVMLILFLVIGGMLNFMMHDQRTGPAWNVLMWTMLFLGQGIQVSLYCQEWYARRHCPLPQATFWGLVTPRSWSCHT
Put plainly: Inhibition of human ACAT2. Put shortly:
as §2

Series [8] deals with Mus musculus. The experiment in a line: Reduction of postprandial plasma triglyceride level in C57BL/6J mouse at 1 mg/kg, po administered 15 mins prior to corn oil bolus challenge measured after 2 hrs relative to vehicle-treated control. The series is classed as functional. On the set-up: scale not given: the % may be the effect or the level left. In outline:
as §1

Series [9] deals with T3, PXR (nuclear receptor subfamily 1 group I member 2) (Homo sapiens, UniProt O75469).
T3 sequence (O75469 whole entry): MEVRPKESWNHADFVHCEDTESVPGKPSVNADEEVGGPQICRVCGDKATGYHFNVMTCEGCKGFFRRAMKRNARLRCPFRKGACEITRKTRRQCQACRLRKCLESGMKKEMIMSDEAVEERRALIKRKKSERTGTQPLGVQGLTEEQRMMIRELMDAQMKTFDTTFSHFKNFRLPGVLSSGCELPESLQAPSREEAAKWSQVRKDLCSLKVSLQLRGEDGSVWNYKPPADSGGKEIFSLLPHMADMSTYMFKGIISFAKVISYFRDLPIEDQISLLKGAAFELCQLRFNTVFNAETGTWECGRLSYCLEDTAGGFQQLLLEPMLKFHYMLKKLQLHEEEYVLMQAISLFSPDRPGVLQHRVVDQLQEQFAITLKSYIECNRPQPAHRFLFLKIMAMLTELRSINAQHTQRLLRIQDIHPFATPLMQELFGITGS
The experiment in a line: Activation of PXR (unknown origin) at 10 uM. It is filed as ADME. The settings on record: read-out: FC.

Series [10] relates to Mus musculus. Put plainly: Reduction of plasma triglyceride level in C57BL/6J mouse at 3 mg/kg, po administered 15 mins prior to corn oil bolus challenge measured after 12 hrs relative to vehicle-treated control. It is filed as functional. On the set-up: scale not given: the % may be the effect or the level left.
Series [11] deals with T4, Cytochrome P450 1A1 (Homo sapiens, UniProt P04798).
T4 sequence (P04798 whole entry): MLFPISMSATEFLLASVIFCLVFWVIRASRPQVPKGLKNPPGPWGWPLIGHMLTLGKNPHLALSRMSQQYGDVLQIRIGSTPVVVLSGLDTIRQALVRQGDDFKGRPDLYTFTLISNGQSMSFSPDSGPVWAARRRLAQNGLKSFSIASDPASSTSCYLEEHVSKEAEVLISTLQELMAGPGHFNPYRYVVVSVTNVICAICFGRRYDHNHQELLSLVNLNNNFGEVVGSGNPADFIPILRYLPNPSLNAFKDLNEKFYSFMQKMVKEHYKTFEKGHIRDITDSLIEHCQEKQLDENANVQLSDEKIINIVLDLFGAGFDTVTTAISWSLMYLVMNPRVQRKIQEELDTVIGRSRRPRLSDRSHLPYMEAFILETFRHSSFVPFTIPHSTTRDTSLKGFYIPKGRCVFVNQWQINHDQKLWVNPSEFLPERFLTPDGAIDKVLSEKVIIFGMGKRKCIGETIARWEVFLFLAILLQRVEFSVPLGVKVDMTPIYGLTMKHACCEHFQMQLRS
Put plainly: Induction of CYP1A1 (unknown origin). It is filed as ADME.

Regarding `CC(C)c1cccc(NC(=O)c2ccnc3cc(-c4ccc([C@H]5CC[C@H](CC(=O)O)CC5)cc4)ccc23)c1`, the Stability in [1], in [3] and in [5] was 12 h in each case. Besides, the Activity in series [2] was -76%. The same compound returned an exposure (AUC) in [4] of 0.03 µM·h. In [6], this compound had an IC50 of 23 nM.
Consider `Cc1cc(C(=O)Nc2ccccc2)c2ccc(-c3ccc([C@H]4CC[C@H](CC(=O)O)CC4)cc3)cc2n1`, for which the figures for the IC50 in series [7] and in [6] were 1100 nM and 10 nM, respectively. Also, the Activity in series [8] is given as -94%; in [2], -100%; in [10], -79%; in series [11], “Active”. The same compound came in with an AUC in series [4] of 79 µM·h. Further, in series [9], the fold induction at 10 µM was 1.4.
